Laboratory results as given in the EternaBench riboswitch data.

System: MS2 coat protein
Assay: apparent Kd, MS2 coat protein; higher = weaker binding; RNA-MaP array
Method in brief: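 Incubations were done at room temperature with fluorescently labeled MS2 coat protein at 1.5 nM to 3 μM and designed RNAs transcribed on an Illumina sequencing chip from sequenced DNA templates, with or without input ligand. Apparent Kd is the median of binding curves fitted for each cluster. Designs with fewer than 10 measured clusters were excluded.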

[1] = designed as: OFF switch for flavin mononucleotide, no ligand
[2] = ligand present: flavin mononucleotide, designed as: OFF switch for flavin mononucleotide
[3] = designed as: ON switch for flavin mononucleotide, no ligand
[4] = ligand present: flavin mononucleotide, designed as: ON switch for flavin mononucleotide

AAUUCAAGGGUUAGGAUAUUCAAUAUAAAAUACUAGAAGAAGGAACAUGAGGAUCACCCAUGUUAUAGUGAUCU
apparent Kd [1]: 27.1 nM | apparent Kd [2]: 32.1 nM

CCUAACUGAGGAUAUGACAACUGGCACAUGAGGAUCACCCAUGUAGACUCAUUCGAGUUAUCAGAAGGCAGAAUAU
apparent Kd [1]: 10.7 nM | apparent Kd [2]: 18.8 nM

CUCACUAAGCUUUAGGAUAUAGACACUGGCACAUGAGGAUCACCCAUGUUCAACAAGGCGGAUAACUAGAAGGAAAGUAACCUUUU
apparent Kd [3]: 11.9 nM | apparent Kd [4]: 9.64 nM

CUGGGCCAAUAGAAGGGCGGGAGCGCAGGUGAUCAAACCUAUUACAUGAGGAUCACCCAUGUAACGCAGGAUAUAUCGGUUUUA
apparent Kd [1]: 25.4 nM | apparent Kd [2]: 48 nM

AGGAAGACGAUGGAUACCAGACAACCAGGGAACAUGAGGAUCACCCAUGUGAUUGAAAGGGUCCCUUGGCAGCCAGAAGCCGUUG
apparent Kd (designed as: ON switch for theophylline, no ligand): 88.3 nM | apparent Kd (ligand present: theophylline, designed as: ON switch for theophylline): 119 nM

GUUAUAAUUACCAAGGAUAUCACAAGGCUUACAUGAGGAUCACCCAUGUUAAUACUCACAGACCGUGAGAAGGUGGCAAGAUCGAU
apparent Kd [3]: 21.4 nM | apparent Kd [4]: 16 nM

GGGUAACCAGUUAGGAUAUUGAAUAGUUUGAUGUUCAAGAAGGAACAUGAGGAUCACCCAUGUAUGGGACUAGA
apparent Kd [1]: 139 nM | apparent Kd [2]: 174 nM

ACUCGACAUGAGGAUCACCCAUGUCAGGAUAUCUGAGUGUGGCCUCCUACUAAACUAUAGAGAAGGGACAAUGG
apparent Kd [1]: 10.3 nM | apparent Kd [2]: 11 nM

CGAUUACUGCAGAAGGGAGGGCCACAAAACAUGAGGAUCACCCAUGUAGAACUGAACGGGACUCCUCAGGAUAUGCGCCGAGAU
apparent Kd [3]: 28.7 nM | apparent Kd [4]: 11.8 nM

UCGGUUCGUGUAGGAUAUACUCGCAAACAGGCAAAAUGCCUACAUGAGGAUCACCCAUGUUAGUGGUAGAAGGACACCUCAACA
apparent Kd [3]: 479 nM | apparent Kd [4]: 115 nM

CCCGUGCUGCGAGGAUAUGUGUAGGAUGUUUCCACAGAAGGCGCUGGAGACAUGAGGAUCACCCAUGUGAACCCACGUACGACA
apparent Kd [3]: 24.9 nM | apparent Kd [4]: 19.9 nM

AGACAUGAGGAUCACCCAUGUCUCGGGAUGCGUAGCUUGCACAGAAGGCAUGACCGCAACGGUGAUGAGGAUAUGUCGUACCAA
apparent Kd [3]: 25.9 nM | apparent Kd [4]: 8.87 nM

ACCAGGUCAGGAUAUAGUUGGCAUUUGGCUGUGCCUCACUACUAGAAGGGACAUGAGGAUCACCCAUGUUGGGC
apparent Kd [1]: 28.6 nM | apparent Kd [2]: 50.5 nM

CUGACGUAACAUGAGGAUCACCCAUGUUUGGCGCUAUAGCAACAGGAUAUUCCGCUCACGGAGCUGAAGAAGGGUUACAGUCAC
apparent Kd [3]: 14 nM | apparent Kd [4]: 8.37 nM

CAUAAACCCUAGAAGGGCGCAUUAUGUAGAUUCGCAGGAUAUAGGAACGGGAUCGUGUAUACAACAUGAGGAUCACCCAUGUCA
apparent Kd [3]: 15.4 nM | apparent Kd [4]: 14.4 nM

UUCACGUUAGGAUAUCGCGUCAGCACAGCCUGUAUGGCAAGCGAGAAGGAACAUGAGGAUCACCCAUGUCGGAC
apparent Kd [1]: 11.4 nM | apparent Kd [2]: 28.7 nM

UGGCGCUGUGCAGGAUAUAUCAAUUAGAACAGGGCGCAGGGUAGAAACAUGAGGAUCACCCAUGUAUAGAAGGGCACAGUAGGU
apparent Kd [1]: 53.1 nM | apparent Kd [2]: 49.7 nM

CGCCACACAUGAUAAUCAUAACAUGAGGAUCACCCAUGUCAUAGAAGGUGCAUAUUUUAGAAUCGCAAGGAUAUAUGGACAAUU
apparent Kd [1]: 16.2 nM | apparent Kd [2]: 18.7 nM

AUGUAACGUGAGAAGGUGUUGAAAUAAGUUCCAUAAAUCUUACAUGAGGAUCACCCAUGUUUAUACAAGGAUAUCAUUAAUUAU
apparent Kd [3]: 16.8 nM | apparent Kd [4]: 12.9 nM

UCUCUCGAUGUGCAUUGACAUGAGGAUCACCCAUGUACUGCCUAGGAUAUAACUGGCCCGAUCAGUUAGAAGGAGGGAGAAUAG
apparent Kd [1]: 6.67 nM | apparent Kd [2]: 6.51 nM

CGAAGUAGUAGAGGAUAUGCUAGAGAUGGUUCUGCAGAAGGCUACCCUCUUGAUUAUAUUACAUGAGGAUCACCCAUGUUGGUU
apparent Kd [1]: 10.7 nM | apparent Kd [2]: 10.2 nM

GUAACACUGUCAUCGCCGACAUGAGGAUCACCCAUGUGUAAGAGAAGGACCGAGACCGGGAAAUGGUAGGAUAUCUGUGGGUAG
apparent Kd [1]: 45.1 nM | apparent Kd [2]: 84.5 nM

ACUAAUCAGCAACAUGAGGAUCACCCAUGUGGGCCGUCCGGCAGAAGGCCUACGCACUUAGACUAGGAGGAUAUGCAAGCAACU
apparent Kd [1]: 15.7 nM | apparent Kd [2]: 18.4 nM

AAGAGCAGAGGAUAUACAUAGGCAUCAGUUGAAGCAGCUGAACAUGAGGAUCACCCAUGUAGAAGGCUGACAAA
apparent Kd [1]: 5.43 nM | apparent Kd [2]: 7.29 nM

CCAUAAGACGAGAAGGGCUGCCAACUAGGUAGAGCAGGAUAUCGUCUUACUCGUCAUGGCAAAACAUGAGGAUCACCCAUGUAU
apparent Kd [1]: 8.16 nM | apparent Kd [2]: 7.82 nM

CCUCAAAGACAGAAGGAAGGUCCGCUACUAGCAGUAACAACAUGAGGAUCACCCAUGUCAAUACCUUAGGAUAUGUAAGAACGC
apparent Kd [3]: 71.2 nM | apparent Kd [4]: 16.5 nM
